# Measured values reported in the M2OR odorant receptor database.
# Columns and labels:
# Details in all cases: stereoisomer not certain
# OR10A2 (Homo sapiens) = target: T1, OR10A2 (Homo sapiens) (UniProt Q9H208)
# T1 sequence (whole entry): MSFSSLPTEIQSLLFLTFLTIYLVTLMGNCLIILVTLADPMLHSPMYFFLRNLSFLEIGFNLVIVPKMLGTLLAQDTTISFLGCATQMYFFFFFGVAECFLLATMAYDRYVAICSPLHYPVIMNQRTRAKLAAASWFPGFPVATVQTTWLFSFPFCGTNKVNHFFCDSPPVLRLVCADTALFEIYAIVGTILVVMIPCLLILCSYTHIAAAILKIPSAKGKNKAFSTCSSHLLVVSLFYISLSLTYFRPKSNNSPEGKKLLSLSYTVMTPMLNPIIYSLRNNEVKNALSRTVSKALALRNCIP
# Method in brief: (§1)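 Values were gathered from published papers (main text and supplementary material), with extra details requested from the original authors when needed, and checked for typos and inconsistencies. Each receptor–molecule pair is called responsive (active) if the original authors judged the measured signal statistically different from baseline, and non-responsive (inactive) otherwise. Assay methods varied by source, often transient mammalian cell-line luciferase assays. Recorded details include cell line, G-protein, co-transfected protein and tags.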
# OR10A3 (Homo sapiens) = target: T2, OR10A3 (Homo sapiens) (UniProt P58181)
# T2 sequence (whole entry): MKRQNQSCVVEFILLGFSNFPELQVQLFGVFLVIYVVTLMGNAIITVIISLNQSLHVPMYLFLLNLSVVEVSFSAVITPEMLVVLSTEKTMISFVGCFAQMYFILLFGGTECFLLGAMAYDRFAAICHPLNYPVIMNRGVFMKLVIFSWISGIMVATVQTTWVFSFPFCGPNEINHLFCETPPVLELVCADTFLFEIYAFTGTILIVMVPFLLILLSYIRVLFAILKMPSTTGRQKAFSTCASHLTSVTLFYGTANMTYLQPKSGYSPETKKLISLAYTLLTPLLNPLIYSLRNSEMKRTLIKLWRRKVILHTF
# Method in brief: as §1
# OR10A4 (Homo sapiens) = target: T3, OR10A4 (Homo sapiens) (UniProt Q9H209)
# T3 sequence (whole entry): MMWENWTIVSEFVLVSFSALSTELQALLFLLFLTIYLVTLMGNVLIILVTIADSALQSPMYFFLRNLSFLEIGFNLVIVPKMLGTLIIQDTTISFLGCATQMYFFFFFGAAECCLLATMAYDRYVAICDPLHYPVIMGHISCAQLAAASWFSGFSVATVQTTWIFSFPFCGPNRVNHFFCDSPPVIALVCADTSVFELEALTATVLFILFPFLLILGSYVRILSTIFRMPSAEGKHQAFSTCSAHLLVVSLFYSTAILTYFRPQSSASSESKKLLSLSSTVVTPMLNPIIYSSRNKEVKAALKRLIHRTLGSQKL
# Method in brief: as §1
# OR10A5 (Homo sapiens) = target: T4, OR10A5 (Homo sapiens) (UniProt Q9H207)
# T4 sequence (whole entry): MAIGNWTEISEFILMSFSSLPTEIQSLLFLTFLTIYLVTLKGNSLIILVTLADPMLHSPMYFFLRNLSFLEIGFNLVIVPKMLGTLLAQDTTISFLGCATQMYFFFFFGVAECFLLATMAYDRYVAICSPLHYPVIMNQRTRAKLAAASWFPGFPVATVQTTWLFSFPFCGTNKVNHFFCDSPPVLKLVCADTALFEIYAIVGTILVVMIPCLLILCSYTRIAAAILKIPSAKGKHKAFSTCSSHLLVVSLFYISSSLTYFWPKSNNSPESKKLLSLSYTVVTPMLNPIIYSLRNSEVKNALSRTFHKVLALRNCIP
# Method in brief: as §1
# OR10A6 (Homo sapiens) = target: T5, OR10A6 (Homo sapiens) (UniProt Q8NH74)
# T5 sequence (whole entry): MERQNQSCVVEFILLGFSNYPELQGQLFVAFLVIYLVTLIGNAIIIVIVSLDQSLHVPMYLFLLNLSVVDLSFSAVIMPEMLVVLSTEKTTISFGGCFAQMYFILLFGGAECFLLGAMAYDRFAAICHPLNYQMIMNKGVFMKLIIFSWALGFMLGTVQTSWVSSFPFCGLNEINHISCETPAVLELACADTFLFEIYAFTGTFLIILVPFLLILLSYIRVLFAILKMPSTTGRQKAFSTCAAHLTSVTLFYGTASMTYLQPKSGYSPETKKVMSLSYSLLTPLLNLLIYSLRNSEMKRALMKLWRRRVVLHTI
# Method in brief: as §1
# OR10A7 (Homo sapiens) = target: T6, OR10A7 (Homo sapiens) (UniProt Q8NGE5)
# T6 sequence (whole entry): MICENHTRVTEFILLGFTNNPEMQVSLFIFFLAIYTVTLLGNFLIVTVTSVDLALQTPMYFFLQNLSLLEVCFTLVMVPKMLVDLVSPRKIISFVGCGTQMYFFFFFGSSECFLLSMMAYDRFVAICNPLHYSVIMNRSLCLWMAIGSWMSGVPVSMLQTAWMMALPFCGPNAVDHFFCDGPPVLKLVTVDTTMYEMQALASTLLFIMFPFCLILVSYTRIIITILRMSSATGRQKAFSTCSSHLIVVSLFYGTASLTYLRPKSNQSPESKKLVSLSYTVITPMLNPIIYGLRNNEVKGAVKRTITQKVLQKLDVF
# Method in brief: as §1
# OR10AD1 (Homo sapiens) = target: T7, OR10AD1 (Homo sapiens) (UniProt Q8NGE0)
# T7 sequence (whole entry): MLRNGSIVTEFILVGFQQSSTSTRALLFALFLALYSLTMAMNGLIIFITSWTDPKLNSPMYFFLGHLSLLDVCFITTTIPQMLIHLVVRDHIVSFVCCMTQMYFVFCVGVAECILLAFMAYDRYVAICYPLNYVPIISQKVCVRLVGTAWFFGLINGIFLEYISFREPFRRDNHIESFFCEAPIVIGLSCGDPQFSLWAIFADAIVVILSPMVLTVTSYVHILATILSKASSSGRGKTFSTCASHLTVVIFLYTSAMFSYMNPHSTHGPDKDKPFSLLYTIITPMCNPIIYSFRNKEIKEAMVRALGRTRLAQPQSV
# Method in brief: as §1
# OR10AG1 (Homo sapiens) = target: T8, OR10AG1 (Homo sapiens) (UniProt Q8NH19)
# T8 sequence (whole entry): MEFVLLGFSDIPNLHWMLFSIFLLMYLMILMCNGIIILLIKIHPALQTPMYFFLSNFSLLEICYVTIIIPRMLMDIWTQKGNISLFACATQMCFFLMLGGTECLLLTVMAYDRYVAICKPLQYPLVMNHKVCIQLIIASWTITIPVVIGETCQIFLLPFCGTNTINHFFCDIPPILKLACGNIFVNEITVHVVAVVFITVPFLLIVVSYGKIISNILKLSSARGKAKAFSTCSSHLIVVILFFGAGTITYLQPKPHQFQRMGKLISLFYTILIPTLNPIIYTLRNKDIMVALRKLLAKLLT
# Method in brief: as §1
# OR10C1 (Homo sapiens) = target: T9, OR10C1 (Homo sapiens) (UniProt Q96KK4)
# T9 sequence (whole entry): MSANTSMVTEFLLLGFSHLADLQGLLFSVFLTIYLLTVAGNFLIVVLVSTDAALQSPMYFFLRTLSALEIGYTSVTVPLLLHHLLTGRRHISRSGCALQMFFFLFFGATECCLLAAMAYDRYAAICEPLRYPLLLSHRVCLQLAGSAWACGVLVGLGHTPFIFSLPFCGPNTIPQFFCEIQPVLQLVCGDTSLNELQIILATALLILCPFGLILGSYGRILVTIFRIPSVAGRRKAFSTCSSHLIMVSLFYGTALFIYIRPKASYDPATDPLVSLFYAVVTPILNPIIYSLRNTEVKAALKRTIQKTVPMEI
# Method in brief: as §1
# OR10D3 (Homo sapiens) = target: T10, OR10D3 (Homo sapiens) (UniProt Q8NH80)
# T10 sequence (whole entry): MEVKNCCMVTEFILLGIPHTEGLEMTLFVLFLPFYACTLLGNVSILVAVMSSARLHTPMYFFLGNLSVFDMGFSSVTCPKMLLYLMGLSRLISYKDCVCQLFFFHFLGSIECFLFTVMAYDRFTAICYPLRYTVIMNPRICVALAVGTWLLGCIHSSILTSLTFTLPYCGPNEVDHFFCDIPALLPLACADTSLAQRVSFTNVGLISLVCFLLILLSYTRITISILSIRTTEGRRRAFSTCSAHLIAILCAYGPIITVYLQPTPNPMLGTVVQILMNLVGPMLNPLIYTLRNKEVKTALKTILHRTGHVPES
# Method in brief: as §1
# O5AN1 = system: T11, O5AN1
# T11 sequence (whole entry): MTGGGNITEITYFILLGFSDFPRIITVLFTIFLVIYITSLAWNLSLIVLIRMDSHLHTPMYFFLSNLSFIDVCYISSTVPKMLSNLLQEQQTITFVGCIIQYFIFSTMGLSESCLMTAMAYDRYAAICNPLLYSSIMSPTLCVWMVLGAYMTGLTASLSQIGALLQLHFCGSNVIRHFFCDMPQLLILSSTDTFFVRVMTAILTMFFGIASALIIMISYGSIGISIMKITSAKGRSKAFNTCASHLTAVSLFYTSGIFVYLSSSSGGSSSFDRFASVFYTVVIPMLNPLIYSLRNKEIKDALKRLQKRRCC
# Method in brief: as §1
structure (smiles),measurement,setting,value
CCCCC(S)C(C)CO (stereo not given),odorant receptor agonist call,OR10A2 (Homo sapiens),inactive
same,odorant receptor agonist call,OR10A3 (Homo sapiens),inactive
same,odorant receptor agonist call,OR10A4 (Homo sapiens),inactive
same,odorant receptor agonist call,OR10A5 (Homo sapiens),inactive
same,odorant receptor agonist call,OR10A6 (Homo sapiens),inactive
same,odorant receptor agonist call,OR10A7 (Homo sapiens),inactive
same,odorant receptor agonist call,OR10AD1 (Homo sapiens),inactive
same,odorant receptor agonist call,OR10AG1 (Homo sapiens),inactive
same,odorant receptor agonist call,OR10C1 (Homo sapiens),inactive
same,odorant receptor agonist call,OR10D3 (Homo sapiens),inactive
CC1(C)CC(=O)CC(=O)C1,odorant receptor agonist call,OR10A7 (Homo sapiens),inactive
O=C1CCCCCCC=CCCCCCCC1,odorant receptor agonist call,O5AN1,active
CC1CCCCCCCCCCCC(=O)C1 (stereo not given),odorant receptor agonist call,O5AN1,active
CC1CC=CCCCCCCCCC(=O)C1 (stereo not given),odorant receptor agonist call,O5AN1,active
C1CCCCCCCCCCCCCC1,odorant receptor agonist call,O5AN1,inactive
